ChEMBL document CHEMBL1157843, “Synthesis and anticonvulsant activity of a new 6-alkoxy-[1,2,4]triazolo[4,3-b]pyridazine” (Eur J Med Chem, 2010)
Active and inactive are the calls of the source. The rule behind the calls is not given here.

Tests used:
[1] = tested on: Mus musculus; assay: Anticonvulsant in mouse assessed as protection against maximum electric stimulus-induced seizures at 100 mg/kg, ip after 4 hrs; assay type: functional, organism-based; parameters: dose 100 mg/kg
In short: (§1)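 Phase-I qualitative MES screen following NIH ADD protocol. KunMing mice (18–25 g), three per dose, test agent in polyethylene glycol-400 i.p. at 30, 100 or 300 mg/kg. Protection assessed 0.5 h and 4 h after dosing; scored as animals protected/animals tested.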

[2] = tested on: Mus musculus; assay: Neurotoxicity against mouse at 100 mg/kg, ip after 4 hrs by rotarod ataxia test; assay type: toxicity, organism-based; parameters: dose 100 mg/kg, route intraperitoneal; settings: in vivo
In short: (§2)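 Phase-I rotarod ataxia screen per NIH ADD protocol. KunMing mice (18–25 g), three per dose, test agent in polyethylene glycol-400 i.p. at 30, 100 or 300 mg/kg. Neurological deficit read 30 min and 4 h after dosing; scored as animals showing toxicity/animals tested.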

[3] = tested on: Mus musculus; assay: Neurotoxicity against mouse at 100 mg/kg, ip after 0.5 hrs by rotarod ataxia test; assay type: toxicity, organism-based; parameters: dose 100 mg/kg, route intraperitoneal; settings: in vivo; in short: as §2
[4] = tested on: Mus musculus; assay: Anticonvulsant in ip dosed mouse assessed as protection against maximum electric stimulus-induced seizures; assay type: functional
In short: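 Phase-II quantitation in KunMing mice (18–25 g), vehicle polyethylene glycol-400. Groups of 10 received a range of i.p. doses until at least three points fell within 10–90% MES protection or minimal rotarod neurotoxicity. ED50, TD50 and 95% confidence intervals computed from regression by an NINDS program. PI = TD50/ED50.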

[5] = tested on: Mus musculus; assay: Protective index, ratio of TD50 for ip dosed mouse to ED50 for maximum electric stimulus-induced seizure in ip dosed mouse; assay type: functional
[6] = tested on: Mus musculus; assay: Anticonvulsant in mouse assessed as protection against maximum electric stimulus-induced seizures at 100 mg/kg, ip after 0.5 hrs; assay type: functional, organism-based; parameters: dose 100 mg/kg; in short: as §1
[7] = Neurotoxicity against ip dosed mouse by rotarod ataxia test; assay type: toxicity, organism-based; settings: in vivo
[8] = Neurotoxicity against po dosed mouse by rotarod ataxia test; assay type: toxicity, organism-based; settings: in vivo
[9] = tested on: Mus musculus; assay: Anticonvulsant activity in mouse assessed as inhibition of isoniazid-induced tonic seizure at 50 mg/kg, ip administered 30 mins prior to isoniazid challenge measured after 0.5 hrs; assay type: functional; settings: route intraperitoneal
In short: (§3)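 KunMing mice, 18–25 g, groups of 10; test agent in polyethylene glycol-400 given i.p. 30 min before convulsant. PTZ 85 mg/kg s.c., 3-MP 40 mg/kg s.c., isoniazid 250 mg/kg i.p.; doses chosen to induce seizures in at least 97% of animals. Individual cages, 30 min observation; clonic seizures, tonic seizures and lethality recorded.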

[10] = tested on: Mus musculus; assay: Anticonvulsant activity in mouse assessed as reduction of thiosemicarbazide-induced lethality at 50 mg/kg, ip administered 30 mins prior to thiosemicarbazide challenge measured after 2.5 hrs; assay type: functional; parameters: scale not given: the % may be the effect or the level left; settings: route intraperitoneal
[11] = tested on: Mus musculus; assay: Anticonvulsant activity in mouse assessed as inhibition of thiosemicarbazide-induced clonic seizure at 50 mg/kg, ip administered 30 mins prior to thiosemicarbazide challenge measured after 2.5 hrs; assay type: functional; settings: route intraperitoneal
In short: (§4)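 KunMing mice (18–25 g), groups of 10, pretreated i.p. with test agent in polyethylene glycol-400 30 min before thiosemicarbazide 50 mg/kg i.p. Animals kept in individual cages and watched for 2 h 30 min, noting clonic seizures, tonic seizures and lethality.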

[12] = tested on: Mus musculus; assay: Neurotoxicity against mouse at 30 mg/kg, ip after 4 hrs by rotarod ataxia test; assay type: toxicity, organism-based; parameters: dose 30 mg/kg, route intraperitoneal; settings: in vivo; in short: as §2
[13] = tested on: Mus musculus; assay: Anticonvulsant activity in mouse assessed as reduction of 3-mercaptopropionic acid-induced lethality at 50 mg/kg, ip administered 30 mins prior to 3-mercaptopropionic acid challenge measured after 0.5 hrs; assay type: functional; parameters: scale not given: the % may be the effect or the level left; settings: route intraperitoneal
[14] = species on record: Mus musculus; assay: Sedative-hypnotic activity in mouse assessed as reduction in righting reflex; assay type: organism-based; settings: in vivo
In short: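 Phase-III work in KunMing mice: behaviour observed at intervals up to 24 h after i.p. TD50, 2TD50 and 4TD50 doses. […] Ratio taken as HD50 divided by i.p. MES ED50.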

[15] = tested on: Mus musculus; assay: Anticonvulsant activity in mouse assessed as inhibition of 3-mercaptopropionic acid-induced tonic seizure at 50 mg/kg, ip administered 30 mins prior to 3-mercaptopropionic acid challenge measured after 0.5 hrs; assay type: functional; settings: route intraperitoneal; in short: as §3
[16] = tested on: Mus musculus; assay: Anticonvulsant activity in mouse assessed as inhibition of 3-mercaptopropionic acid-induced clonic seizure at 50 mg/kg, ip administered 30 mins prior to 3-mercaptopropionic acid challenge measured after 0.5 hrs; assay type: functional; settings: route intraperitoneal; in short: as §3
[17] = tested on: Mus musculus; assay: Anticonvulsant in mouse assessed as protection against maximum electric stimulus-induced seizures at 30 mg/kg, ip after 0.5 hrs; assay type: functional, organism-based; parameters: dose 30 mg/kg; in short: as §1
[18] = species on record: Mus musculus; assay: Ratio of HD50 for hypnotic activity to EC50 for inhibition of maximum electric stimulus-induced seizure in mouse; assay type: functional
[19] = tested on: Mus musculus; assay: Anticonvulsant activity in mouse assessed as reduction of isoniazid-induced lethality at 50 mg/kg, ip administered 30 mins prior to isoniazid challenge measured after 0.5 hrs; assay type: functional; parameters: scale not given: the % may be the effect or the level left; settings: route intraperitoneal
[20] = tested on: Mus musculus; assay: Anticonvulsant activity in mouse assessed as inhibition of PTZ-induced tonic seizure at 50 mg/kg, ip administered 30 mins prior to PTZ challenge measured after 0.5 hrs; assay type: functional; settings: route intraperitoneal; in short: as §3
[21] = tested on: Mus musculus; assay: Protective index, ratio of TD50 for po dosed mouse to ED50 for maximum electric stimulus-induced seizure in po dosed mouse; assay type: functional
[22] = tested on: Mus musculus; assay: Anticonvulsant activity in mouse assessed as reduction of PTZ-induced lethality at 50 mg/kg, ip administered 30 mins prior to PTZ challenge measured after 0.5 hrs; assay type: functional; parameters: scale not given: the % may be the effect or the level left; settings: route intraperitoneal
[23] = tested on: Mus musculus; assay: Anticonvulsant activity in mouse assessed as inhibition of isoniazid-induced clonic seizure at 50 mg/kg, ip administered 30 mins prior to isoniazid challenge measured after 0.5 hrs; assay type: functional; settings: route intraperitoneal; in short: as §3
[24] = tested on: Mus musculus; assay: Anticonvulsant activity in mouse assessed as inhibition of PTZ-induced clonic seizure at 50 mg/kg, ip administered 30 mins prior to PTZ challenge measured after 0.5 hrs; assay type: functional; settings: route intraperitoneal; in short: as §3
[25] = tested on: Mus musculus; assay: Anticonvulsant activity in mouse assessed as inhibition of thiosemicarbazide-induced tonic seizure at 50 mg/kg, ip administered 30 mins prior to thiosemicarbazide challenge measured after 2.5 hrs; assay type: functional; settings: route intraperitoneal; in short: as §4
[26] = tested on: Mus musculus; assay: Anticonvulsant in po dosed mouse assessed as protection against maximum electric stimulus-induced seizures; assay type: functional
In short: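 Oral version of the phase-II protocol in KunMing mice (18–25 g). Groups of 10 dosed p.o. over a range giving at least three points between 10–90% MES protection or rotarod minimal neurotoxicity. Testing at 2 h time to peak effect. ED50 and TD50 with 95% confidence intervals from regression. PI = TD50/ED50.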

[27] = tested on: Mus musculus; assay: Neurotoxicity against mouse at 30 mg/kg, ip after 0.5 hrs by rotarod ataxia test; assay type: toxicity, organism-based; parameters: dose 30 mg/kg, route intraperitoneal; settings: in vivo; in short: as §2
[28] = tested on: Mus musculus; assay: Anticonvulsant in mouse assessed as protection against maximum electric stimulus-induced seizures at 30 mg/kg, ip after 4 hrs; assay type: functional, organism-based; parameters: dose 30 mg/kg; in short: as §1

| Structure (SMILES) | Activity [1] | Activity [2] | Activity [3] | ED50 [4] | PI [5] | TD50 [7] | further results |
| --- | --- | --- | --- | --- | --- | --- | --- |
| COc1ccccc1Oc1ccc2nncn2n1 | inactive | Non-toxic | Non-toxic | > 100 mg/kg | – | – | – |
| Cc1ccccc1Oc1ccc2nncn2n1 | inactive | Non-toxic | Non-toxic | 54.8 mg/kg | 4.01 | 220 mg/kg | Activity [6]: Active |
| CCCCCCCCCOc1ccc2nncn2n1 | inactive | Non-toxic | Toxic | > 100 mg/kg | – | – | – |
| Clc1ccc(Oc2ccc3nncn3n2)c(Cl)c1 | – | – | – | 17.3 mg/kg | 22 | 380 mg/kg | TD50 [8]: 546 mg/kg; inhibition in vivo at 50 mg/kg [9]: 0%; Activity [10]: 40%; inhibition in vivo at 50 mg/kg [11]: 90%; Activity [12]: Non-toxic; Activity [13]: 40%; HD50 [14]: 746.6 mg/kg; inhibition in vivo at 50 mg/kg [15]: 0%; inhibition in vivo at 50 mg/kg [16]: 80%; Activity [17]: Active; Ratio [18]: 43.2; Activity [19]: 0%; inhibition in vivo at 50 mg/kg [20]: 10%; PI [21]: 12; Activity [22]: 0%; inhibition in vivo at 50 mg/kg [23]: 90%; inhibition in vivo at 50 mg/kg [24]: 100%; inhibition in vivo at 50 mg/kg [25]: 0%; ED50 [26]: 45.6 mg/kg; Activity [27]: Non-toxic |
| Cc1ccc(Oc2ccc3nncn3n2)cc1 | inactive | Non-toxic | Non-toxic | > 100 mg/kg | – | – | – |
| NC(=O)N1c2ccccc2C=Cc2ccccc21 [CARBAMAZEPINE] | – | – | – | 8.8 mg/kg | – | – | inhibition in vivo at 50 mg/kg [9]: 0%; Activity [10]: 0%; inhibition in vivo at 50 mg/kg [11]: 90%; Activity [13]: 10%; HD50 [14]: 172 mg/kg; inhibition in vivo at 50 mg/kg [15]: 0%; inhibition in vivo at 50 mg/kg [16]: 80%; Activity [19]: 0%; inhibition in vivo at 50 mg/kg [20]: 0%; Activity [22]: 0%; inhibition in vivo at 50 mg/kg [23]: 40%; inhibition in vivo at 50 mg/kg [24]: 100%; inhibition in vivo at 50 mg/kg [25]: 0% |
| O=c1ccc(Oc2ccccc2)n[nH]1 | inactive | Non-toxic | – | 110 mg/kg | 2.5 | 274 mg/kg | – |
| CCCCCOc1ccc2nncn2n1 | – | – | – | 39.4 mg/kg | 1.79 | 70.4 mg/kg | Activity [12]: Non-toxic; Activity [28]: inactive; Activity [27]: Toxic |
| Clc1ccccc1Oc1ccc2nncn2n1 | inactive | Non-toxic | Non-toxic | 47.3 mg/kg | 4 | 190 mg/kg | Activity [6]: Active |
| Clc1ccc(Oc2ccc3nncn3n2)cc1 | – | – | – | 36.7 mg/kg | 10.7 | 394 mg/kg | Activity [12]: Non-toxic; Activity [27]: Non-toxic |
| COc1ccc(Oc2ccc3nncn3n2)cc1 | inactive | Non-toxic | Non-toxic | > 100 mg/kg | – | – | – |
